According to ChEMBL document CHEMBL1152771, “Identification of Shc Src homology 2 domain-binding peptoid-peptide hybrids” (J Med Chem, 2009):
Calls of active or inactive are those of the source. No cut-off for these calls is given here. Where a SMILES comes first, the peptide text is derived from it. [ ]: non-standard residue; d: D form. The star is where a group is joined. X2 = O=C(c1cc(N=C=S)ccc1-c1c2ccc(=O)cc-2oc2cc(O)ccc12)*; pY = N[C@@H](Cc1ccc(OP(=O)(O)O)cc1)C(=O)O; GABA = NCCCC(=O)O

Tests used:
[1] = target: T1, SHC-transforming protein 1 (Homo sapiens) (UniProt P29353); test: Inhibition of Shc Src homology 2 domain binding to cMet expressed in human B5/589 cells at 10 uM; format: cell-based
T1 sequence (whole entry): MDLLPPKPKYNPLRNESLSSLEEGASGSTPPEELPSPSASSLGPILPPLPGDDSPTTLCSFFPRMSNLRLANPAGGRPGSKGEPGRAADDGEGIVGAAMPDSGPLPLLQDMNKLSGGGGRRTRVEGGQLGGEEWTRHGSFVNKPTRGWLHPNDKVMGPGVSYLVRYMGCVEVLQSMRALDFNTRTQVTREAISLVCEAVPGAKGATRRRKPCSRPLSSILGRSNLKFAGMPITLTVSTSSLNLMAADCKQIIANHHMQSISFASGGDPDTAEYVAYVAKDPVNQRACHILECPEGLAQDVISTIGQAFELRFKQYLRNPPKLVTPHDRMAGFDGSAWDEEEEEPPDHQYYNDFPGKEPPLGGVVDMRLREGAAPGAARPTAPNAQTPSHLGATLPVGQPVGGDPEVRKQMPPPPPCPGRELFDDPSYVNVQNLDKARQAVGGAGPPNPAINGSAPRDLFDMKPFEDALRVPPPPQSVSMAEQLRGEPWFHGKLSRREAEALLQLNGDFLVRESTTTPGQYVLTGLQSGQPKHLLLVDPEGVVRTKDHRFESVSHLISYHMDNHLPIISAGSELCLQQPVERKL
Summary of the method: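 B5/589 human mammary epithelial cells serum-starved 48 h, then exposed 1 h to peptide (10 μM) or none. HGF stimulation at 50 ng/mL for 20 min, then lysis in cold detergent buffer (pH 7.4). c-Met captured with biotinylated antibody on streptavidin resin; co-precipitated Shc and recovered c-Met detected by SDS-PAGE and immunoblot with chemiluminescence.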

[2] = target: T1, SHC-transforming protein 1 (Homo sapiens); test: (§1) Binding affinity to Shc Src homology 2 domain by fluorescence anisotropy
Summary of the method: (§2)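 Direct binding: 5 nM N-terminal fluorescein-labelled peptide in 10 mM HEPES, 150 mM NaCl pH 7.5 with 10% (v/v) DMSO; Shc SH2 protein serially diluted from 100 μM. Excitation 485 nm, parallel and perpendicular emission at 535 nm. Kd from fitting anisotropy versus protein concentration to a single-site binding model.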

[3] = target: T2, SHC-transforming protein 1 (Homo sapiens, UniProt P29353); test: as §1; summary of the method: as §2
T2 sequence (P29353 whole entry): T1 sequence (whole entry)

CC(=O)N[C@@H](CCCNC(=N)N)C(=O)N[C@@H](CCCNC(=N)N)C(=O)N[C@@H](CCCNC(=N)N)C(=O)N[C@@H](CCCNC(=N)N)C(=O)N[C@@H](CCCNC(=N)N)C(=O)N[C@@H](CCCNC(=N)N)C(=O)N[C@@H](CCCNC(=N)N)C(=O)N[C@@H](CCCNC(=N)N)C(=O)NCCOCCOCCOCCNC(=O)[C@H](CO)NC(=O)[C@H](CC(C)C)NC(=O)CNC(=O)[C@H](CCC(N)=O)NC(=O)[C@H](Cc1ccc(OP(=O)(O)O)cc1)NC(=O)CCCCNC(=O)c1cc(N=C=S)ccc1-c1c2ccc(=O)cc-2oc2cc(O)ccc12
Activity [1]: Active

CC[C@H](C)[C@H](NC(=O)[C@H](CCCCN)NC(=O)[C@@H](NC(=O)[C@H](CCC(N)=O)NC(=O)[C@H](CCCNC(=N)N)NC(C)=O)[C@@H](C)CC)C(=O)N[C@@H](Cc1c[nH]c2ccccc12)C(=O)N[C@@H](Cc1ccccc1)C(=O)N[C@@H](CCC(N)=O)C(=O)N[C@@H](CC(N)=O)C(=O)N[C@@H](CCCNC(=N)N)C(=O)N[C@@H](CCCNC(=N)N)C(=O)N[C@@H](CCSC)C(=O)N[C@@H](CCCCN)C(=O)N[C@@H](Cc1c[nH]c2ccccc12)C(=O)N[C@@H](CCCCN)C(=O)N[C@@H](CCCCN)C(=O)NCCOCCOCCOCCNC(=O)[C@H](CO)NC(=O)[C@H](CC(C)C)NC(=O)CNC(=O)[C@H](CCC(N)=O)NC(=O)[C@H](Cc1ccc(OP(=O)(O)O)cc1)NC(=O)CCCCNC(=O)c1cc(N=C=S)ccc1-c1c2ccc(=O)cc-2oc2cc(O)ccc12
Activity [1]: Active

CC(C)C[C@H](NC(=O)CNC(=O)[C@H](CCC(N)=O)NC(=O)[C@H](Cc1ccc(OP(=O)(O)O)cc1)NC(=O)[C@H](CC(C)C)NC(=O)CNC(=O)c1cc(N=C=S)ccc1-c1c2ccc(=O)cc-2oc2cc(O)ccc12)C(=O)N[C@@H](CO)C(N)=O (HELM PEPTIDE1{[O=C(c1cc(N=C=S)ccc1-c1c2ccc(=O)cc-2oc2cc(O)ccc12)[*:2]].G.L.[O=C([C@H](Cc1ccc(OP(=O)(O)O)cc1)N[*:1])[*:2]].Q.G.L.S.[am]}$$$$V2.0)
Activity [2]: inactive

CC(C)C[C@H](NC(=O)CNC(=O)[C@H](CCC(N)=O)NC(=O)[C@H](Cc1ccc(OP(=O)(O)O)cc1)NC(=O)CNC(=O)c1cc(N=C=S)ccc1-c1c2ccc(=O)cc-2oc2cc(O)ccc12)C(=O)N[C@@H](CO)C(N)=O (HELM PEPTIDE1{[O=C(c1cc(N=C=S)ccc1-c1c2ccc(=O)cc-2oc2cc(O)ccc12)[*:2]].G.[O=C([C@H](Cc1ccc(OP(=O)(O)O)cc1)N[*:1])[*:2]].Q.G.L.S.[am]}$$$$V2.0)
Activity [2]: inactive

CC(C)C[C@H](NC(=O)CNC(=O)[C@H](CCC(N)=O)NC(=O)[C@H](Cc1ccc(OP(=O)(O)O)cc1)NC(=O)CCCNC(=O)c1cc(N=C=S)ccc1-c1c2ccc(=O)cc-2oc2cc(O)ccc12)C(=O)N[C@@H](CO)C(N)=O ({X2-GABA}-[pY]QGLS-NH2)
Kd [3]: 7.2 µM
